Assay results reported in ChEMBL document CHEMBL1148286.

Experiments:
[1] = biological target: Transthyretin (Homo sapiens) (UniProt P02766); experiment: Transthyretin (TTR) amyloidogenesis inhibition activity by employing an acid-mediated (pH 4.4) WTTTR amyloid fibril formation assay, at 3.6 uM conc.; type: functional
Procedure, shortened: (§1)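 WT TTR (3.6 µM tetramer) in 10 mM phosphate, 100 mM KCl, 1 mM EDTA pH 7.6, preincubated 30 min at 25 °C with compound from DMSO stock. Acidified to pH 4.4 with acetate buffer, then held 72 h at 37 °C without agitation. Turbidity read at 350 and 400 nm after vortexing. Expressed as % of the no-inhibitor control; triplicate.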

[2] = biological target: Transthyretin (Homo sapiens) (UniProt P02766); experiment: Transthyretin (TTR) amyloidogenesis inhibition activity by employing an acid-mediated (pH 4.4) WTTTR amyloid fibril formation assay, at 7.2 uM conc.; type: functional; procedure, shortened: as §1
[3] = biological target: Transthyretin (Homo sapiens) (UniProt P02766); experiment: Ability to bind TTR selectively over all other proteins in human blood plasma (equiv bound); type: cell-free
Procedure, shortened: (§2)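 Human blood plasma (1.0 mL) incubated with compound from 1.44 mM DMSO stock (final 10.8 µM) at 37 °C for 24 h with rocking. Pre-cleared with quenched sepharose, then TTR captured on anti-TTR antibody sepharose at 4 °C, washed with TSA/0.05% saponin and TSA. Eluted with 100 mM triethylamine pH 11.5. Ligand:TTR stoichiometry measured by reverse-phase HPLC (maximum 2 per tetramer).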

[4] = biological target: Transthyretin (Homo sapiens) (UniProt P02766); experiment: The first dissociation constant for binding to WT TTR determined by isothermal titration calorimetry (25 C, pH 8.0)
[5] = biological target: Transthyretin (Homo sapiens) (UniProt P02766); experiment: The second dissociation constant for binding to WT TTR determined by isothermal titration calorimetry (25 C, pH 8.0)
[6] = biological target: Transthyretin (Homo sapiens) (UniProt P02766); experiment: Ability to bind TTR selectively over all other proteins in human blood plasma (equiv bound); None observed; type: cell-free; procedure, shortened: as §2

Row | Fibril formation [1] [%] | Fibril formation [2] [%] | Plasma selectivity [3] | Structure (SMILES) | further results
1 | 37 | 3.4 |  | O=C(O)c1cc(-c2ccc(F)cc2F)ccc1O | 
2 | 35.7 | 3.7 | 1.27 | O=C(O)c1ccc(-c2cc(F)cc(F)c2)cc1 | Kd1 [4]: 9 nM; Kd2 [5]: 1100 nM
3 | 39.4 | 9.1 |  | O=C(O)c1cccc(-c2ccc(F)cc2F)c1 | Plasma selectivity [6]: None observed
4 | 32.6 | 2.6 | 0.2 | O=C(O)c1ccc(-c2ccc(F)cc2F)cc1 | 
5 | 38.7 | 2.5 | 0.07 | O=C(O)c1cc(-c2ccccc2F)ccc1O | 
6 |  | 32.4 |  | Oc1ccc(-c2ccc(F)cc2F)cc1 | 
7 |  | 15.7 |  | O=C(O)c1cccc(-c2ccc(F)cc2)c1 | 
8 | 38.5 | 3.5 | None observed | O=C(O)c1cccc(-c2cc(F)c(O)c(F)c2)c1 | 
9 | 35.7 | 5.6 | 0.23 | O=C(O)c1cccc(-c2cc(F)cc(F)c2)c1 | 
10 | 35.1 | 6.7 | 0.29 | O=C(O)c1cccc(-c2c(F)cccc2F)c1 | 
11 | 32.7 | 3 | 0.8 | O=C(O)c1cccc(-c2cc(Cl)cc(Cl)c2)c1 | 
12 |  | 38.5 |  | COC(=O)c1cc(-c2ccc(F)cc2F)ccc1O | 
13 | 28.5 | 4.5 |  | O=C(O)c1ccc(-c2c(F)cccc2F)cc1 | Kd2 [5]: 1300 nM
14 |  | 30.8 |  | O=C(O)c1cccc(-c2ccccc2)c1 | 
15 |  | 31.5 |  | Oc1cccc(-c2ccc(F)cc2F)c1 | 
16 |  | 100 |  | Fc1ccc(-c2ccccc2)c(F)c1 | 
17 | 32.4 | 4.8 | 0.08 | O=C(O)c1ccc(-c2ccccc2F)cc1 | 
18 |  | 69.9 |  | COc1ccc(-c2ccc(F)cc2F)cc1C(=O)O | 
19 | 39.4 | 9.8 | None observed | O=C(O)c1cccc(-c2ccccc2F)c1 | 

More lines, now with the values behind:

Row | Structure (SMILES) | Fibril formation [1] [%] | Fibril formation [2] [%] | Plasma selectivity [3] | further results
20 | Fc1ccccc1-c1ccccc1 |  | 99.4 |  | 
21 | Oc1ccc(-c2cc(F)cc(F)c2)cc1 |  | 16.4 |  | 
22 | OCc1ccc(-c2cc(Cl)cc(Cl)c2)cc1 | 38.9 | 5.9 | 0.54 | 
23 | Oc1ccc(-c2ccccc2F)cc1 |  | 19.6 |  | 
24 | OCc1cccc(-c2ccccc2)c1 |  | 85.5 |  | 
25 | Fc1cc(F)cc(-c2ccccc2)c1 |  | 100 |  | 
26 | O=C(O)c1ccc(-c2cc(F)c(O)c(F)c2)cc1 | 31.7 | 3.4 | 0.07 | 
27 | Oc1cccc(-c2ccccc2)c1 |  | 61.2 |  | 
28 | OCc1ccccc1-c1ccccc1 |  | 81 |  | 
29 | O=Cc1ccc(-c2cc(Cl)cc(Cl)c2)cc1 |  | 25.4 |  | 
30 | Clc1cc(Cl)cc(-c2ccccc2)c1 |  | 52.2 |  | 
31 | OCc1ccccc1-c1cc(Cl)cc(Cl)c1 | 33.6 | 7.7 |  | Plasma selectivity [6]: None observed
32 | O=Cc1ccc(-c2ccccc2)cc1 |  | 93.5 |  | 
33 | O=Cc1ccccc1-c1cc(Cl)cc(Cl)c1 | 34.5 | 7.1 | 1.96 | 
34 | Oc1cccc(-c2cc(F)cc(F)c2)c1 | 40.9 | 10.2 | 0.18 | 
35 | O=Cc1ccc(-c2cc(F)cc(F)c2)cc1 |  | 69.6 |  | 
36 | Oc1cccc(-c2ccc(F)cc2)c1 |  | 46.3 |  | 
37 | Oc1ccc(-c2ccc(F)cc2)cc1 |  | 53.1 |  | 

Row | Structure (SMILES) | Fibril formation [1] [%] | Fibril formation [2] [%] | Plasma selectivity [3] | further results
38 | O=C(O)c1ccc(-c2ccc(F)cc2)cc1 |  | 13.3 |  | 
39 | O=C(O)c1cc(-c2ccc(F)cc2)ccc1O | 38.7 | 2.6 | 0.09 | 
40 | Oc1cccc(-c2ccccc2F)c1 |  | 19.5 |  | 
41 | O=Cc1ccccc1-c1ccccc1 |  | 72.5 |  | 
42 | O=C(O)c1cc(-c2ccc(Cl)cc2Cl)ccc1O | 29.9 | 3.6 | 0.27 | 
43 | OCc1ccc(-c2ccccc2)cc1 |  | 100 |  | 
44 | O=C(O)c1cc(-c2ccccc2)ccc1O | 47.4 | 15.4 |  | Plasma selectivity [6]: None observed
45 | Fc1ccc(-c2ccccc2)cc1 |  | 100 |  | 
46 | O=C(O)c1ccccc1-c1cc(Cl)cc(Cl)c1 |  | 45.4 |  | 
47 | O=Cc1cccc(-c2ccccc2)c1 |  | 35.4 |  | 
48 | O=C(O)c1ccc(-c2cc(Cl)cc(Cl)c2)cc1 | 41.2 | 4.9 | 1.56 | 
49 | O=C(O)c1cc(-c2cc(F)cc(F)c2)ccc1O | 35.5 | 1 | None observed | 
50 | O=Cc1cccc(-c2cc(F)cc(F)c2)c1 |  | 64.3 |  | 
51 | O=C(O)c1ccc(-c2cc(Cl)c(O)c(Cl)c2)cc1 | 25.8 | 3.8 | 0.26 | 
52 | OCc1cccc(-c2cc(Cl)cc(Cl)c2)c1 | 30 | 3.3 | 0.89 | 
53 | O=C(O)c1ccc(-c2ccccc2)cc1 | 51.5 | 14.3 | 0.08 | 
54 | O=Cc1cccc(-c2cc(Cl)cc(Cl)c2)c1 | 30.6 | 4.4 | 1.3 | 
55 | O=C(O)c1cccc(-c2cc(Cl)c(O)c(Cl)c2)c1 | 25.5 | 4.4 | 0.12 | 
